One test has as its target Sigma 2 receptor. In words: Displacement of [3H]-DTG from Sigma opioid receptor type 2 in rat liver membrane. It counts as cell membranes. In short, it runs like this:
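Liver membranes from male Sprague-Dawley rats (160 μg protein) with 5 nM [3H]DTG plus 1 μM dextralorphan masking σ1 sites. Twelve ligand concentrations (0.05–10 000 nM or 0.5–100 000 nM), 50 mM Tris-HCl pH 8.0, 120 min, 25 °C. Nonspecific binding by 10 μM haloperidol. Filtration and counting. Ki from IC50 by Cheng–Prusoff; 2–3 experiments ± SEM.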

In test [1] the target is Sigma non-opioid intracellular receptor 1 (Cavia porcellus) (UniProt Q60492). In words: Relative affinity for sigma-1 compared to sigma-2 type receptors.

This passage reports Ki and Ratio results from ChEMBL document CHEMBL1129631, “Synthesis and evaluation of aryl-substituted N-(arylethyl)-N-methyl-2-(1-pyrrolidinyl)ethylamines and corresponding arylacetamides for sigma receptor affinity” (J Med Chem, 1996).

Sequence of Sigma non-opioid intracellular receptor 1 (Cavia porcellus) (Q60492 whole entry, looked up): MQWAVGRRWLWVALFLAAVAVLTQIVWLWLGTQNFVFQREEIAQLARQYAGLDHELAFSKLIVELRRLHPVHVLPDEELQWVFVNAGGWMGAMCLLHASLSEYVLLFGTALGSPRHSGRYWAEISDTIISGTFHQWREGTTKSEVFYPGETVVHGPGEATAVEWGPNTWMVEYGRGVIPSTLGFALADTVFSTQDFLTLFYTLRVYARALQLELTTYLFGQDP

Turning to `COc1ccccc1CCN(C)CCN1CCCC1`, the affinity on Sigma 2 receptor, expressed as Ki, was 144 nM. Moreover, the Ratio in test [1] was 0.11.
The corresponding values for `CN(CCN1CCCC1)C(=O)Cc1ccccc1[N+](=O)[O-]` are 1490 nM and 0.49.
For `COc1cccc(CC(=O)N(C)CCN2CCCC2)c1`, the Ki (in general, the equilibrium dissociation constant of an inhibitor or competing ligand from its target) at Sigma 2 receptor was 1110 nM. In addition, the Ratio in test [1] was found to be 2.8.
Consider `CN(CCc1ccccc1N)CCN1CCCC1`, for which, on Sigma 2 receptor, the Ki worked out at 640 nM. For the same compound, the Ratio in test [1] was 0.45.
For `CN(CCc1cccc(N)c1)CCN1CCCC1`, on Sigma 2 receptor, affinity was put at a Ki of 2240 nM. For the same compound, the Ratio in test [1] was 0.26.
`COc1ccc(CC(=O)N(C)CCN2CCCC2)cc1` returned a Ki on Sigma 2 receptor of 1220 nM. Further, in test [1], the Ratio stood at 1.8.
Turning to `COc1cccc(CCN(C)CCN2CCCC2)c1`, at Sigma 2 receptor, affinity was put at a Ki of 209 nM. Also, the Ratio in test [1] is 0.11.
Turning to `COc1ccc(CCN(C)CCN2CCCC2)cc1`, the Ki at Sigma 2 receptor came out at 256 nM. Besides, the Ratio in test [1] was 0.12.
For the compound `CN(CCN1CCCC1)C(=O)Cc1ccc([N+](=O)[O-])cc1`, the affinity at Sigma 2 receptor, expressed as Ki, was 596 nM. The Ratio in test [1] is 1.5.
In turn, `CN(CCc1ccc(N)cc1)CCN1CCCC1` returned a Ki at Sigma 2 receptor of 974 nM. Also, the Ratio in test [1] came to 0.28.
Taken in the same sequence, the figures for `CN(CCc1ccc([N+](=O)[O-])cc1)CCN1CCCC1` were 62.7 nM and 0.07.
Take `CN(CCN1CCCC1)C(=O)Cc1cccc([N+](=O)[O-])c1`: on Sigma 2 receptor, the inhibition constant (Ki) turned out to be 539 nM. The Ratio in test [1] worked out at 3.
At Sigma 2 receptor, `COc1ccccc1CC(=O)N(C)CCN1CCCC1` came in with a Ki of 3170 nM.
`CN(CCc1cccc([N+](=O)[O-])c1)CCN1CCCC1` had an inhibition constant (Ki) on Sigma 2 receptor of 95.2 nM. In test [1], the Ratio stood at 0.07.
In turn, `CN(CCc1ccccc1[N+](=O)[O-])CCN1CCCC1` had a Ki at Sigma 2 receptor of 311 nM. In test [1], the Ratio amounted to 0.02.
